{
  "source": "ChEMBL document CHEMBL1155751",
  "about": "“Two phenanthraquinones from Dendrobium moniliforme” (J Nat Prod, 2001)",
  "key": {"[1]": {"system": "Neutrophil", "test": "Inhibition of secretagogue-induced superoxide anion generation in rat neutrophils at 30 uM treated 30 mins before secretagogue challenge measured after 15 mins", "format": "functional, cell-based"}, "[2]": {"system": "Mast cell", "test": "Inhibition of secretagogue-induced histamine release in Sprague-Dawley rat peritoneal mast cells at 30 uM […] secretagogue challenge measured after 15 mins", "format": "functional", "settings": "read-out: INH, in the assay text read “3 mins before” for “30 mins before”", "summary_of_the_method": "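Peritoneal mast cells came from exsanguinated Sprague-Dawley rats by heparinized Tyrode's lavage, purified through 38% BSA, and resuspended at (1-1.5) × 10^6 cells/mL in Tyrode's with 0.1% BSA. Supernatant β-glucuronidase was read at 550 nm (phenolphthalein glucuronide, pH 4.5) and histamine by o-phthaldialdehyde fluorescence at 350/450 nm. Release is % of the Triton X-100 total.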"}, "[3]": {"system": "RAW264.7", "test": "Antiinflammatory activity in mouse RAW264.7 cells assessed as inhibition of LPS-induced TNFalpha formation at 1 uM treated 1 hr before LPS challenge measured after 24 hrs by ELISA", "format": "functional", "summary_of_the_method": "(§1)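 RAW 264.7 cells were seeded at 2 × 10^5 cells/well in DMEM with 5% heat-inactivated FBS, penicillin and streptomycin, and left to adhere overnight. Cells got DMSO or compound at 37 °C for 1 h, then 1 µg/mL LPS (E. coli 0111:B4) for 24 h. Medium nitrite was read by Griess (550 nm, NaNO2 standard), TNF-α by ELISA and PGE2 by EIA. Means ± SEM, N = 3-4.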"}, "[4]": {"system": "RAW264.7", "test": "Antiinflammatory activity in mouse RAW264.7 cells assessed as LPS-induced nitrite levels at 1 uM treated 1 hr before LPS challenge measured after 24 hrs by Griess reaction (Rvb=46.6 +/- 0.4)", "format": "functional", "summary_of_the_method": "as §1"}, "[5]": {"system": "N9", "test": "Cytotoxicity against mouse N9 cells assessed as LDH release", "format": "cell-based"}, "[6]": {"system": "RAW264.7", "test": "Cytotoxicity against mouse RAW264.7 cells assessed as LDH release", "format": "cell-based"}, "[7]": {"system": "Mast cell", "test": "Inhibition of secretagogue-induced beta-glucuronidase release in Sprague-Dawley rat peritoneal mast cells at 30 uM treated 3 mins before secretagogue challenge measured after 15 mins"}, "[8]": {"system": "RAW264.7", "test": "Antiinflammatory activity in mouse RAW264.7 cells assessed as inhibition of LPS-induced prostaglandin E2 formation at 1 uM treated 1 hr before LPS challenge measured after 24 hrs by EIA", "format": "functional", "summary_of_the_method": "as §1"}, "[9]": {"system": "N9", "test": "Antiinflammatory activity in mouse N9 cells assessed as inhibition of LPS and IFN-gamma-induced nitrite formation at 3 uM treated 1 hr before LPS and IFN-gamma challenge measured after 24 hrs by Griess reaction", "settings": "N9, read-out: INH"}, "[10]": {"system": "N9", "test": "Antiinflammatory activity in mouse N9 cells assessed as inhibition of LPS and IFN-gamma-induced TNFalpha formation at 3 uM treated 1 hr before LPS and IFN-gamma challenge measured after 24 hrs by ELISA", "settings": "N9, read-out: INH"}, "[11]": {"system": "Neutrophil", "test": "Inhibition of secretagogue-induced histamine release in rat neutrophils at 30 uM treated 30 mins before secretagogue challenge measured after 15 mins", "format": "functional, cell-based"}, "[12]": {"system": "Neutrophil", "test": "Inhibition of secretagogue-induced beta-glucuronidase release in rat neutrophils at 30 uM treated 30 mins before secretagogue challenge measured after 15 mins", "format": "functional, cell-based"}, "[13]": {"system": "Mast cell", "test": "Secretagogue-induced histamine release in Sprague-Dawley rat peritoneal mast cells at 30 uM treated 3 mins before secretagogue challenge measured after 15 mins"}},
  "note": "The source made the active and inactive calls. The calls are words filed in the database; no cut-off is given here.",
  "data": [
    {"smiles": "COC1=CC(=O)c2ccc3cc(OC)cc(O)c3c2C1=O", "note": "[DENBINOBIN]", "values": [
      {"measurement": "Activity", "setting": "[1]", "result": "inactive"},
      {"measurement": "inhibition at 30 µM", "setting": "[2]", "result": 39, "unit": "%"},
      {"measurement": "inhibition at 1 µM", "setting": "[3]", "result": 62, "unit": "%"},
      {"measurement": "Activity", "setting": "[4]", "result": 40.4, "unit": "µM"},
      {"measurement": "Activity", "setting": "[5]", "result": "< 10", "unit": "%"},
      {"measurement": "Activity", "setting": "[6]", "result": "< 10", "unit": "%"},
      {"measurement": "inhibition at 30 µM", "setting": "[7]", "result": 40, "unit": "%"},
      {"measurement": "inhibition at 1 µM", "setting": "[8]", "result": 43, "unit": "%"},
      {"measurement": "inhibition at 3 µM", "setting": "[9]", "result": 44, "unit": "%"},
      {"measurement": "inhibition at 3 µM", "setting": "[10]", "result": 70, "unit": "%"},
      {"measurement": "Activity", "setting": "[11]", "result": "inactive"},
      {"measurement": "Activity", "setting": "[12]", "result": "inactive"}
    ]},
    {"smiles": "CCN(CC)CCCC(C)Nc1c2ccc(Cl)cc2nc2ccc(OC)cc12", "note": "(centres undefined) [QUINACRINE]", "values": [
      {"measurement": "histamine release at 30 µM", "setting": "[13]", "result": 18.4, "unit": "%"},
      {"measurement": "inhibition at 30 µM", "setting": "[7]", "result": 8.7, "unit": "%"}
    ]}
  ]
}
